Reference: ChEMBL document CHEMBL1157343, “Prenylated flavonoids from the heartwood of Artocarpus communis with inhibitory activity on lipopolysaccharide-induced nitric oxide production” (J Nat Prod, 2006)

Columns and labels:
[1] = test system: RAW264.7; test: Inhibition of LPS-induced nitric oxide production in mouse RAW264.7 cells assessed as nitrite accumulation after 20 hrs; assay type: functional, cell-based; settings: RAW264.7, 20 h
Procedure, shortened: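 RAW 264.7 macrophages grown in DMEM with 10% FBS and penicillin-streptomycin at 37 °C, 5% CO2. Plated at 5 × 10⁵ cells/mL in phenol-red-free 10% FBS-DMEM for 24 h, then PBS-washed, refreshed, and given 1 μg/mL LPS ± samples for 20 h. Nitrite in supernatant measured by Griess reaction at 540 nm against a sodium nitrite standard. Inhibition calculated versus vehicle control; IC50 by nonlinear regression. L-NMMA positive control.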

[2] = test system: RAW264.7; test: Selectivity index, ratio of CC50 for mouse RAW264.7 cells to IC50 for nitric oxide production in mouse RAW264.7 cells; assay type: functional
[3] = test system: RAW264.7; test: Cytotoxicity against mouse RAW264.7 cells by MTT assay; assay type: cell-based

Row | IC50 [1] | SMILES | Ratio CC50/IC50 [2] | IC50 [3]
1 | 12.3 µM | CC(C)=CCc1c(O)ccc2c1O[C@H](c1ccc(O)cc1O)CC2=O | 3.9 | 47.9 µM
2 | 18.8 µM | CC1(C)C=Cc2c(ccc(C(=O)/C=C/c3ccc(O)cc3O)c2O)O1 | 3.1 | 59.2 µM
3 | > 60 µM | COc1cc2oc3c(c(=O)c2c(O)c1/C=C/C(C)C)C(C=C(C)C)Oc1cc(O)ccc1-3 (stereo not drawn) | <0.8 | 46.1 µM
4 | 18.7 µM | COc1cc2oc(-c3ccc(O)cc3O)c(CC=C(C)C)c(=O)c2c(O)c1/C=C/C(C)C [ARTOCARPIN] | 2.4 | 45.3 µM
5 | 42.1 µM | CC(C)=CC1Oc2cc(O)ccc2-c2oc3cc4c(c(O)c3c(=O)c21)C=CC(C)(C)O4 (stereo not drawn) [CUDRAFLAVONE A] | 1 | 42.1 µM
6 | 52.3 µM | CC(C)=CCc1c(O)cc2oc(-c3ccc(O)cc3O)c(CC=C(C)C)c(=O)c2c1O [CUDRAFLAVONE C] | 1.1 | 59.2 µM
7 | 9.3 µM | C/C(=C/Cc1c(O)ccc(C(=O)/C=C/c2ccc(O)cc2)c1O)COC(=O)/C=C/c1ccc(O)cc1 [GEMICHALCONE B] | 3.8 | 35.1 µM
8 | 23.9 µM | COc1cc(/C=C/C(=O)OC/C(C)=C\Cc2c(O)ccc(C(=O)/C=C/c3ccc(O)cc3O)c2O)ccc1O [GEMICHALCONES C] | 1.6 | 37.6 µM
9 | 6.4 µM | CC(C)=CCc1c(O)ccc(C(=O)/C=C/c2ccc(O)cc2)c1O [ISOBAVACHALCONE] | 2.6 | 16.4 µM
10 | 16.4 µM | CC(C)=CCc1c(O)ccc(C(=O)/C=C/c2ccc(O)cc2O)c1O [MORACHALCONE A] | 3.5 | 58 µM
11 | 19.2 µM | CNC(=N)NCCC[C@H](N)C(=O)O [TILARGININE] | >2.6 | > 50 µM
